According to ChEMBL document CHEMBL3813671, “Unexpected Discovery of Dichloroacetate Derived Adenosine Triphosphate Competitors Targeting Pyruvate Dehydrogenase Kinase To Inhibit Cancer Proliferation” (J Med Chem, 2016):
Calls of active or inactive are those of the source. The rule behind the calls is not given here.

Assays:
MCF7 [1] = assay: Induction of apoptosis in human MCF7 assessed as viable cells at 20 uM after 15 hrs by FITC-annexin V/propidium iodide staining-based flow cytometric analysis (reference value: 93.8%); format: functional; conditions: MCF7, 15 h, read-out: Activity
MCF7 [2] = assay: Cytotoxicity against human MCF7 cells assessed as growth inhibition at 40 uM after 72 hrs by MTT assay relative to control; format: functional, cell-based
[3] = Cytotoxicity against human MCF10A cells assessed as growth inhibition at 20 uM after 72 hrs by MTT assay relative to control; format: cell-based, MCF-10A; conditions: read-out: GI
[4] = molecular target: T1, [Pyruvate dehydrogenase (acetyl-transferring)] kinase isozyme 1, mitochondrial (Homo sapiens, UniProt Q15118); assay: Inhibition of PDK1 in human MCF7 cells assessed as increase in oxygen consumption rate at 5 to 20 uM after 12 hrs; format: cell-based
Procedure, shortened: (§1)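 MCF-7 cells at 2.7×10⁴ cells/well in XF24 plates, attached, then grown 24 h at 37 °C in 5% CO2. Treated 12 h at 5, 10 or 20 µM, rinsed into glycolysis stress-test medium and held 1 h at 37 °C without CO2. OCR, ECAR and PPR then measured on a Seahorse XFe24 analyser. Significance P < 0.05 versus untreated control.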

MCF7 [5] = assay: Induction of mitochondrial membrane potential depolarization in human MCF7 cells at 40 uM after 12 hrs by TMRM staining-based assay; format: functional, cell-based
MCF7 [6] = assay: Induction of apoptosis in human MCF7 assessed as late apoptotic cells at 20 uM after 10 hrs by FITC-annexin V/propidium iodide staining-based flow cytometric analysis (reference value: 1.95%); format: functional
MCF7 [7] = assay: Induction of apoptosis in human MCF7 assessed as viable cells at 20 uM after 5 hrs by FITC-annexin V/propidium iodide staining-based flow cytometric analysis (reference value: 93.8%); format: functional; conditions: MCF7, 5 h, read-out: Activity
Sus scrofa [8] = species: Sus scrofa; assay: Activation of pig heart PDC assessed as production of NADH at 50 uM in presence of ATP
Procedure, shortened: (§2)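 Pig heart PDC (80 µg/ml, carrying intrinsic PDK activity) preincubated 40 min at 37 °C in Mops pH 7.20 buffer with NaF, acetyl-CoA, NADH and DTT. Kinase step 3 min at 37 °C with 55 µM ADP and 100 µM ATP, or no ATP. Stopped with ADP/pyruvate. Residual PDC activity then read as NADH formation at 340 nm, 37 °C, in Tris pH 7.8 with TPP, NAD+, pyruvate and CoA.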

[9] = molecular target: T1, [Pyruvate dehydrogenase (acetyl-transferring)] kinase isozyme 1, mitochondrial; assay: Inhibition of recombinant N-terminal 6xHis-SUMO-tagged human PDK1 (29 to 436 residues) expressed in Escherichia coli BL-21 assessed as suppression of PDC phosphorylation at S293 at 50 uM after 30 mins by Western blot method
[10] = molecular target: T1, [Pyruvate dehydrogenase (acetyl-transferring)] kinase isozyme 1, mitochondrial; assay: Inhibition of PDK1 in human MCF7 cells assessed as increase in ratio of oxygen consumption rate to extracellular acidification rate at 20 uM after 12 hrs; format: cell-based; procedure, shortened: as §1
MCF7 [11] = assay: Reversal of hyperpolarized mitochondrial membrane potential in human MCF7 cells assessed as J-monomer/J-aggregate ratio at 20 uM after 12 hrs by JC1 staining-based flow cytometric analysis; format: functional
Procedure, shortened: (§3)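 MCF-7 cells treated 12 h (5, 10 or 20 µM), then stained with JC-1. Depolarization read as the ratio of green J-monomer to red J-aggregate fluorescence.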

[12] = molecular target: T1, [Pyruvate dehydrogenase (acetyl-transferring)] kinase isozyme 1, mitochondrial; assay: Inhibition of PDK1 in human MCF7 cells assessed as decrease in extracellular acidification rate after 12 hrs; format: cell-based; procedure, shortened: as §1
MCF7 [13] = assay: Reversal of hyperpolarized mitochondrial membrane potential in human MCF7 cells assessed as cells with vital and intact mitochondrial membranes at 5 uM after 12 hrs by JC1 staining-based flow cytometric analysis; format: functional; procedure, shortened: as §3
MCF7 [14] = assay: Induction of apoptosis in human MCF7 assessed as viable cells at 20 uM by FITC-annexin V/propidium iodide staining-based flow cytometric analysis; format: functional, cell-based; conditions: TDE = time-dependent effect
[15] = molecular target: T1, [Pyruvate dehydrogenase (acetyl-transferring)] kinase isozyme 1, mitochondrial; assay: Inhibition of PDK1 in human MCF7 cells assessed as decrease in lactate production at 5 to 20 uM after 12 hrs; format: cell-based
MCF7 [16] = assay: Induction of apoptosis in human MCF7 assessed as early apoptotic cells at 20 uM after 5 hrs by FITC-annexin V/propidium iodide staining-based flow cytometric analysis (reference value: 2.38%); format: functional
MCF7 [17] = assay: Induction of apoptosis in human MCF7 assessed as necrotic cells at 20 uM after 5 hrs by FITC-annexin V/propidium iodide staining-based flow cytometric analysis (reference value: 1.86%); format: functional
MCF7 [18] = assay: Reversal of hyperpolarized mitochondrial membrane potential in human MCF7 cells assessed as cells with vital and intact mitochondrial membranes at 20 uM after 12 hrs by JC1 staining-based flow cytometric analysis; format: functional; procedure, shortened: as §3
MCF7 [19] = assay: Induction of apoptosis in human MCF7 assessed as late apoptotic cells at 20 uM after 15 hrs by FITC-annexin V/propidium iodide staining-based flow cytometric analysis (reference value: 1.95%); format: functional
A549 [20] = assay: Cytotoxicity against human A549 cells assessed as growth inhibition at 40 uM after 72 hrs by MTT assay relative to control; format: functional, cell-based
MCF7 [21] = assay: Cytotoxicity against human MCF7 cells assessed as growth inhibition at 20 uM after 72 hrs by IncuCyte Zoom live cells imaging method; format: functional, cell-based
[22] = molecular target: T1, [Pyruvate dehydrogenase (acetyl-transferring)] kinase isozyme 1, mitochondrial; assay: Inhibition of PDK1 in human MCF7 cells assessed as increase in oxygen consumption rate at 40 uM after 12 hrs; format: cell-based
Sus scrofa [23] = species: Sus scrofa; assay: Activation of pig heart PDC assessed as production of NADH at 50 uM in absence of ATP; procedure, shortened: as §2
[24] = Cytotoxicity against human MCF10A cells assessed as growth inhibition at 10 uM after 72 hrs by MTT assay relative to control; format: cell-based, MCF-10A; conditions: read-out: GI
MCF7 [25] = assay: Induction of apoptosis in human MCF7 assessed as necrotic cells at 20 uM after 15 hrs by FITC-annexin V/propidium iodide staining-based flow cytometric analysis (reference value: 1.86%); format: functional
MCF7 [26] = assay: Induction of apoptosis in human MCF7 assessed as viable cells at 20 uM after 10 hrs by FITC-annexin V/propidium iodide staining-based flow cytometric analysis (reference value: 93.8%); format: functional; conditions: MCF7, 10 h, read-out: Activity
A549 [27] = assay: Cytotoxicity against human A549 cells assessed as growth inhibition after 72 hrs by MTT assay; format: functional, cell-based; conditions: A549, 72 h
[28] = molecular target: T1, [Pyruvate dehydrogenase (acetyl-transferring)] kinase isozyme 1, mitochondrial; assay: Binding affinity to recombinant N-terminal 6xHis-SUMO-tagged human PDK1 (29 to 436 residues) expressed in Escherichia coli BL-21 by isothermal titration calorimetric method
Procedure, shortened: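 Ligand titrated into PDK1 (10 or 20 µM) by ITC at 25 °C, 2.5 µL injections into a 300 µL cell. Protein is His-SUMO-tagged, co-expressed with GroEL/GroES in E. coli BL-21, purified by Ni-IMAC and gel filtration.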

MCF7 [29] = assay: Cytotoxicity against human MCF7 cells assessed as growth inhibition after 72 hrs by MTT assay; format: functional, cell-based; conditions: MCF7, 72 h
MCF7 [30] = assay: Induction of apoptosis in human MCF7 assessed as necrotic cells at 20 uM after 10 hrs by FITC-annexin V/propidium iodide staining-based flow cytometric analysis (reference value: 1.86%); format: functional
MCF7 [31] = assay: Reversal of hyperpolarized mitochondrial membrane potential in human MCF7 cells after 12 hrs by JC1 staining-based flow cytometric analysis; format: functional, cell-based
MCF7 [32] = assay: Reversal of hyperpolarized mitochondrial membrane potential in human MCF7 cells assessed as cells with vital and intact mitochondrial membranes at 10 uM after 12 hrs by JC1 staining-based flow cytometric analysis; format: functional; procedure, shortened: as §3
[33] = molecular target: T1, [Pyruvate dehydrogenase (acetyl-transferring)] kinase isozyme 1, mitochondrial; assay: Inhibition of recombinant N-terminal 6xHis-SUMO-tagged human PDK1 (29 to 436 residues) expressed in Escherichia coli BL-21 assessed as activation of PDC at 50 uM
[34] = molecular target: T1, [Pyruvate dehydrogenase (acetyl-transferring)] kinase isozyme 1, mitochondrial; assay: Inhibition of PDK1 in human MCF7 cells assessed as decrease in proton production rate after 12 hrs; format: cell-based; procedure, shortened: as §1
MCF7 [35] = assay: Induction of apoptosis in human MCF7 assessed as early apoptotic cells at 20 uM after 15 hrs by FITC-annexin V/propidium iodide staining-based flow cytometric analysis (reference value: 2.38%); format: functional
MCF7 [36] = assay: Induction of apoptosis in human MCF7 assessed as late apoptotic cells at 20 uM after 5 hrs by FITC-annexin V/propidium iodide staining-based flow cytometric analysis (reference value: 1.95%); format: functional
[37] = molecular target: T1, [Pyruvate dehydrogenase (acetyl-transferring)] kinase isozyme 1, mitochondrial; assay: Inhibition of recombinant N-terminal 6xHis-SUMO-tagged human PDK1 (29 to 436 residues) expressed in Escherichia coli BL-21 assessed as phosphorylation of RYHGHSMSDP at 50 uM after 30 mins by Kinase-Glo luminescent assay
MCF7 [38] = assay: Induction of apoptosis in human MCF7 assessed as early apoptotic cells at 20 uM after 10 hrs by FITC-annexin V/propidium iodide staining-based flow cytometric analysis (reference value: 2.38%); format: functional
A549 [39] = assay: Cytotoxicity against human A549 cells assessed as growth inhibition at 20 uM after 72 hrs by IncuCyte Zoom live cells imaging method; format: functional, cell-based

T1 sequence (Q15118 whole entry): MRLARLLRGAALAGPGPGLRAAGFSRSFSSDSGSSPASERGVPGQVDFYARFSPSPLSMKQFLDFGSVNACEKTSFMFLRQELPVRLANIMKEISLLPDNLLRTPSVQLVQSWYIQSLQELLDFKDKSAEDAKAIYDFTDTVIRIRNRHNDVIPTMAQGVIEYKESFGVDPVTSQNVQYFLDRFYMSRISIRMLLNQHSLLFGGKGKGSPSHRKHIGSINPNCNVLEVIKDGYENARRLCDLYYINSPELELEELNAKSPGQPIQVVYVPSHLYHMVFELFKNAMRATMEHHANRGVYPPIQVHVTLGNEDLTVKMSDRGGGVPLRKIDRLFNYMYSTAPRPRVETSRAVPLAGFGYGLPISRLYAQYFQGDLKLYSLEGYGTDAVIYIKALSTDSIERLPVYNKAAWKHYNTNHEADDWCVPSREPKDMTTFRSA

inhibition [4]: Dose-dependent effect
Activity (Sus scrofa [8]): inactive
inhibition [9]: Active
inhibition [10]: Active
inhibition [12]: Dose-dependent effect
inhibition [15]: Active
inhibition [22]: inactive
Activity (Sus scrofa [23]): Active
Kd [28]: 40.8 µM
inhibition [33]: Active
inhibition [34]: Dose-dependent effect
inhibition [37]: Active
SMILES: O=C(Nc1ccc(Cl)c(C(F)(F)F)c1)C(Cl)Cl
viability at 20 µM (MCF7 [1]): 78.2%
growth inhibition (GI) (MCF7 [2]): Active
inhibition at 72 h, 20 µM [3]: 10.3%
Activity (MCF7 [5]): Active
Activity (MCF7 [6]): 11.8%
viability at 20 µM (MCF7 [7]): 82.4%
Ratio (MCF7 [11]): 1.69
Activity (MCF7 [13]): 79.7%
Activity (MCF7 [14]): tde
Activity (MCF7 [16]): 1.98%
Activity (MCF7 [17]): 5.41%
Activity (MCF7 [18]): 46.8%
Activity (MCF7 [19]): 14.2%
growth inhibition (GI) (A549 [20]): Active
growth inhibition (GI) (MCF7 [21]): Active
inhibition at 72 h, 10 µM [24]: 3.51%
Activity (MCF7 [25]): 4.96%
viability at 20 µM (MCF7 [26]): 81.9%
IC50 (A549 [27]): 7.46 µM
IC50 (MCF7 [29]): 3.12 µM
Activity (MCF7 [30]): 3.47%
Activity (MCF7 [31]): Dose-dependent effect
Activity (MCF7 [32]): 65%
Activity (MCF7 [35]): 2.65%
Activity (MCF7 [36]): 10.2%
Activity (MCF7 [38]): 2.88%
growth inhibition (GI) (A549 [39]): Active
